The source made the active and inactive calls. The rule behind the calls is not given here.
Key:
U138-MG [1] = assay: Cytotoxicity against human U138MG cells assessed as cell survival at 0.1 nM after 72 hrs by trypan blue dye based assay; assay type: functional; conditions: read-out: Survival
U138-MG [2] = assay: Cytotoxicity against human U138MG cells assessed as cell survival at 0.5 nM after 72 hrs by trypan blue dye based assay; assay type: functional; conditions: read-out: Survival
U138-MG [3] = assay: Cytotoxicity against human U138MG cells assessed as cell survival at higher doses after 72 hrs by trypan blue dye based assay; assay type: functional
U138-MG [4] = assay: Cytotoxicity against human U138MG cells assessed as decrease in cell viability after 72 hrs by trypan blue dye based assay; assay type: functional
U138-MG [5] = assay: Cytotoxicity against human U138MG cells assessed as dose enhancement ratio at 0.1 nM after 72 hrs in presence of 2 Gy dose of proton irradiation by trypan blue dye based assay; assay type: functional
In short: (§1)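 U-138 MG cells received the drug at 0.1, 0.5 or 1.0 nM, alone or combined with a 2 Gy proton exposure. Viable cell number was counted at 72 h. The dose enhancement ratio was calculated from combined versus single treatments.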

U138-MG [6] = assay: Cytotoxicity against human U138MG cells assessed as decrease in cell viability at 0.5 to 1 nM after 72 hrs in presence of 2 Gy dose of proton irradiation by trypan blue dye based assay; assay type: functional; in short: as §1
U138-MG [7] = assay: Induction of apoptosis in human U138MG cells at 0.1 nM after 72 hrs by Annexin V staining based flow cytometry; assay type: functional, cell-based
In short: (§2)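 U-138 MG cells were treated with 0.1 nM drug and analysed by flow cytometry at 72 h: annexin V binding for apoptosis and 7-AAD uptake for necrosis.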

U138-MG [8] = assay: Induction of necrosis in human U138MG cells at 0.1 nM after 72 hrs by 7-AAD staining based flow cytometry; assay type: functional, cell-based; in short: as §2
U138-MG [9] = assay: Induction of apoptosis in human U138MG cells at 0.1 nM after 72 hrs in presence of 6 Gy dose of proton irradiation by Annexin V staining based flow cytometry; assay type: functional, cell-based
U138-MG [10] = assay: Induction of necrosis in human U138MG cells at 0.1 nM after 72 hrs in presence of 6 Gy dose of proton irradiation by 7-AAD staining based flow cytometry; assay type: functional, cell-based
U138-MG [11] = assay: Induction of apoptosis in human U138MG cells assessed as dose enhancement ratio at 0.1 nM after 72 hrs in presence of 2 Gy dose of proton irradiation by Annexin V staining based flow cytometry; assay type: functional
In short: (§3)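 Flow cytometry of U-138 MG cells 72 h after 0.1 nM drug combined with 2 Gy protons: annexin V for apoptosis, 7-AAD for necrosis. The enhancement ratio was derived against single treatments.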

U138-MG [12] = assay: Induction of necrosis in human U138MG cells assessed as dose enhancement ratio at 0.1 nM after 72 hrs in presence of 2 Gy dose of proton irradiation by 7-AAD staining based flow cytometry; assay type: functional; in short: as §3
U138-MG [13] = assay: Anticlonogenic activity against human U138MG cells assessed as decrease in cell survival after 14 days by methylene blue staining based method; assay type: functional; conditions: 336 h
In short: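 Clonogenic survival of U-138 MG human glioblastoma cells after drug exposure alone. Colonies of 50 or more cells were counted 14 days after exposure, and survival curves were calculated from the counts.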

U138-MG [14] = assay: Anticlonogenic activity against human U138MG cells assessed as decrease in cell survival pretreated for 2 hrs followed by 1 to 8 Gy dose of proton irradiation measured after 10 to 14 days by methylene blue staining based method; assay type: functional; conditions: light or radiation study
In short: (§4)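 U-138 MG cells were exposed to 0.001 nM drug before proton irradiation at 1–8 Gy. Colonies of at least 50 cells were counted 14 days after exposure, and survival fractions and curves were derived.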

U138-MG [15] = assay: Anticlonogenic activity against human U138MG cells assessed as cell survival at 0.001 nM pretreated for 2 hrs followed by 1 to 8 Gy dose of proton irradiation measured after 10 to 14 days by methylene blue staining based method; assay type: functional; conditions: light or radiation study, read-out: Survival; in short: as §4
U138-MG [16] = assay: Anticlonogenic activity against human U138MG cells assessed as dose enhancement ratio pretreated for 2 hrs followed by 1 to 8 Gy dose of proton irradiation measured after 10 to 14 days by methylene blue staining based method; assay type: functional
In short: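 U-138 MG clonogenic assay: cells were pretreated with 0.001 nM drug, then given 1–8 Gy protons. Colonies of 50 or more cells were counted at 14 days. The ratio compares the combined survival fraction with that expected from each modality given separately.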

COC(=O)c1cc2c([nH]1)C(=O)C=C1N(C(=O)c3cc4cc(OC)c(OC)c(OC)c4[nH]3)C[C@H]3C[C@]123 [DUOCARMYCIN]
viability at 0.0001 µM (U138-MG [1]): 65%
viability at 0.0005 µM (U138-MG [2]): 25%
Activity (U138-MG [3]): Active
Activity (U138-MG [4]): Dose-dependent effect
IC50 (U138-MG [4]): 0.4 nM
Ratio (U138-MG [5]): 1.6
Activity (U138-MG [6]): Active
Activity (U138-MG [7]): Active
Activity (U138-MG [8]): Active
Activity (U138-MG [9]): inactive
Activity (U138-MG [10]): inactive
Ratio (U138-MG [11]): 2.5
Ratio (U138-MG [12]): 4
IC50 (U138-MG [13]): 0.0018 nM
IC50 (U138-MG [14]): 0.443 nM
viability at 1 pM (U138-MG [15]): 54%
Ratio (U138-MG [16]): 2.17

Reference: ChEMBL document CHEMBL4229393, “Duocarmycin SA, a potent antitumor antibiotic, sensitizes glioblastoma cells to proton radiation” (Bioorg Med Chem Lett, 2018)
